# Results from article PMC3001272 (Biochemistry, 2010).
# Where a SMILES comes first, the peptide text is derived from it.
# Columns and labels:
# [1] = target: T1, PDZ2 (second PDZ domain, 1361-1456) from human PTP1E/PTPL1 (Homo sapiens, UniProt Q12923); assay: NMR titration binding affinity of peptide to PDZ2
# T1 sequence (Q12923 1361-1456): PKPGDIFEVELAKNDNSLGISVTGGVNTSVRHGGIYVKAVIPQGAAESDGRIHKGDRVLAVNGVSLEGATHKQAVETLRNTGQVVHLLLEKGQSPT
# How it was run: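 NMR titration of test peptide into PDZ2 expressed in E. coli BL21(DE3), 1 mM, in 150 mM NaCl, 50 mM sodium phosphate pH 6.8, 10% D2O, at 25 °C on 500/600 MHz spectrometers. Protein concentration by UV absorbance at 280 nm; Kd derived from titration.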
# [2] = target: T1, PDZ2 (second PDZ domain, 1361-1456) from human PTP1E/PTPL1; assay: Fluorescence binding affinity of peptide to PDZ2
# [3] = target: T2, APC C-terminal peptide (Homo sapiens); assay: NMR titration
# T2 chain: GSYLVTSV
molecule,measurement,setting,value
CC(C)C[C@H](NC(=O)[C@H](Cc1ccc(O)cc1)NC(=O)[C@H](CO)NC(=O)CN)C(=O)N[C@H](C(=O)N[C@H](C(=O)N[C@@H](CO)C(=O)N[C@H](C(=O)O)C(C)C)[C@@H](C)O)C(C)C [APC] (H-GSYLVTSV-OH),Kd,[1],10 µM
CC(=O)N[C@@H](CCC(=O)O)C(=O)N[C@@H](CC(N)=O)C(=O)N[C@@H](CCC(=O)O)C(=O)N[C@@H](CCC(N)=O)C(=O)N[C@H](C(=O)N[C@@H](CO)C(=O)N[C@@H](C)C(=O)N[C@H](C(=O)O)C(C)C)C(C)C [RA-GEF2] (Ac-ENEQVSAV-OH),Kd,[2],10 µM
PTP1E (PTPL1) PDZ2 1361-1456 (protein) PKPGDIFEVELAKNDNSLGISVTGGVNTSVRHGGIYVKAVIPQGAAESDGRIHKGDRVLAVNGVSLEGATHKQAVETLRNTGQVVHLLLEKGQSPT,Kd,[3],10 µM
